What was measured:
[1] = molecular target: T1, Integrin alpha-4/beta-7 (Homo sapiens) (UniProt P13612+P26010); experiment: Ability to inhibit adhesion of alpha4-beta7 integrin expressing 38-beta7 lymphoma cells to chinese hamster ovary (CHO) cells stably transfected with MAdCAM-1; assay type: cell-based
Method in brief: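 38-β7 lymphoma cells (α4β7+) labelled 30 min at 37 °C with 12 μg/mL H33342, then 8×10^5/mL in buffer with 1.0 mM Ca2+/Mg2+. Preincubated 10 min at 37 °C with peptide at 1 mg/mL final. Allowed to adhere 30 min at 37 °C to confluent MAdCAM-1-transfected CHO monolayers (seeded 24 h before). Nonadherent cells removed by inverse centrifugation. Result given as % of medium control, mean of two experiments.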

[2] = molecular target: T1, Integrin alpha-4/beta-7 (Homo sapiens); experiment: Inhibition of alpha4-beta7 lymphoma cell binding to CHO-VCAM-1 cells.; assay type: cell-based

| SMILES | Adhesion [1] [%] | Adhesion [2] [%] |
| --- | --- | --- |
| CC(C)C[C@@H]1NC(=O)[C@@H](C)NC(=O)[C@H]2CCCN2C(=O)[C@@H](CC(=O)O)NC(=O)[C@H](C(C)C)NC(=O)[C@@H](CC(=O)O)NC1=O | 40 |  |
| NC(=O)C[C@@H]1NC(=O)CNC(=O)[C@@H](Cc2ccccc2)NC(=O)[C@@H](Cc2c[nH]cn2)NC(=O)[C@@H](CCC(=O)O)NC1=O | 100 | 93 |
| CC(C)C[C@@H]1NC(=O)[C@H](C)NC(=O)[C@@H](C)NC(=O)[C@@H]([C@@H](C)O)NC(=O)[C@@H](CC(=O)O)NC1=O | 85 |  |
| CC(C)C[C@@H]1NC(=O)[C@@H](C)NC(=O)[C@H]2CCCN2C(=O)[C@@H](C)NC(=O)[C@H]([C@@H](C)O)NC(=O)[C@@H](CC(=O)O)NC1=O | 7 |  |
| CC(C)C[C@@H]1NC(=O)[C@@H](CCC(=O)O)NC(=O)[C@H]2CCCN2C(=O)[C@@H](C)NC(=O)[C@H]([C@@H](C)O)NC(=O)[C@@H](CC(=O)O)NC1=O | 65 |  |
| CC(C)C[C@@H]1NC(=O)[C@@H](CC(=O)O)NC(=O)[C@H]2CCCN2C(=O)[C@@H](Cc2ccccc2)NC(=O)[C@H]([C@@H](C)O)NC(=O)[C@@H](CC(=O)O)NC1=O | 100 |  |
| CC(C)C[C@@H]1NC(=O)[C@@H](C)NC(=O)[C@@H](Cc2ccccc2)NC(=O)[C@@H](CC(=O)O)NC(=O)[C@H]([C@@H](C)O)NC(=O)[C@@H](CC(=O)O)NC1=O | 63 |  |
| CC[C@H](C)[C@H]1NC(=O)[C@H](C)NC(=O)[C@@H](C)NC(=O)[C@H]([C@@H](C)O)NC(=O)[C@@H](CC(=O)O)NC1=O (stereo in doubt; P6) | 63 |  |
| CC(C)C[C@@H]1NC(=O)[C@@H](C)NC(=O)[C@H]2CCCN2C(=O)[C@@H](C)NC(=O)[C@H](CO)NC(=O)[C@@H](CC(=O)O)NC1=O | 90 |  |
| CC(C)C[C@@H]1NC(=O)[C@@H](Cc2ccc(O)cc2)NC(=O)[C@H]2CCCN2C(=O)[C@@H](CCCCN)NC(=O)[C@H]([C@@H](C)O)NC(=O)[C@@H](CC(=O)O)NC1=O | 81 |  |
| CC(C)C[C@@H]1NC(=O)[C@@H](Cc2ccc(C(=O)c3ccccc3)cc2)NC(=O)[C@H]2CCCN2C(=O)[C@@H](CC(=O)O)NC(=O)[C@H]([C@@H](C)O)NC(=O)[C@@H](CC(=O)O)NC1=O | 10 |  |
| CSCC[C@H]1NC(=O)[C@H]([C@@H](C)O)NC(=O)[C@@H](CC(=O)O)NC(=O)[C@H](CC(C)C)NC(=O)[C@@H](CC(=O)O)NC(=O)[C@H]2CCCN2C1=O | 83 |  |
| CC(C)[C@@H]1NC(=O)[C@@H](C)NC(=O)[C@H]2CCCN2C(=O)[C@@H](C)NC(=O)[C@H]([C@@H](C)O)NC(=O)[C@@H](CC(=O)O)NC1=O | 97 |  |
| CC(C)C[C@@H]1NC(=O)[C@@H](C)NC(=O)[C@H]2CCCN2C(=O)[C@@H](C)NC(=O)CNC(=O)[C@@H](CC(=O)O)NC1=O | 91 |  |
| C[C@H]1NC(=O)[C@H]2CCCN2C(=O)[C@@H](CC(=O)O)NC(=O)[C@H]([C@@H](C)O)NC(=O)[C@@H](CC(=O)O)NC(=O)[C@H](Cc2ccccc2)NC1=O | 102 |  |
| CC(C)C[C@@H]1NC(=O)[C@@H](C)NC(=O)[C@H](C)NC(=O)[C@H]2CCCN2C(=O)[C@H]([C@@H](C)O)NC(=O)[C@@H](CC(=O)O)NC1=O | 111 |  |
| CC(C)C[C@@H]1NC(=O)[C@@H](C)NC(=O)[C@H](C)NC(=O)[C@@H](C)NC(=O)[C@H]([C@@H](C)O)NC(=O)[C@@H](CC(=O)O)NC1=O | 85 |  |
| CC(C)C[C@@H]1NC(=O)[C@@H](Cc2ccccc2)NC(=O)[C@H]2CCCN2C(=O)[C@@H](CCCCN)NC(=O)[C@H]([C@@H](C)O)NC(=O)[C@@H](CC(=O)O)NC1=O | 85 |  |
| C[C@H]1NC(=O)[C@H]2CCCN2C(=O)[C@@H](C)NC(=O)[C@H]([C@@H](C)O)NC(=O)[C@@H](CC(=O)O)NC(=O)CNC1=O | 105 |  |
| CC[C@H](C)[C@@H]1NC(=O)[C@H](C)NC(=O)[C@@H](C)NC(=O)[C@H]([C@@H](C)O)NC(=O)[C@@H](CC(=O)O)NC1=O | 137 |  |

| SMILES | Adhesion [1] [%] | Adhesion [2] [%] |
| --- | --- | --- |
| CC(C)C[C@@H]1NC(=O)[C@@H](Cc2ccccc2)NC(=O)[C@@H](Cc2ccccc2)NC(=O)[C@@H](CC(=O)O)NC(=O)[C@H]([C@@H](C)O)NC(=O)[C@@H](CC(=O)O)NC1=O | 56 |  |
| CC(C)C[C@@H]1NC(=O)[C@@H](C)NC(=O)[C@H]2CCCN2C(=O)[C@@H](CC(=O)O)NC(=O)[C@H]([C@@H](C)O)NC(=O)[C@@H](CC(=O)O)NC1=O | 47 |  |
| CC(C)C[C@@H]1NC(=O)[C@@H]([C@@H](C)O)NC(=O)[C@H]2CCCN2C(=O)[C@@H](C)NC(=O)[C@H]([C@@H](C)O)NC(=O)[C@@H](CC(=O)O)NC1=O | 49 |  |
| CC(C)C[C@@H]1NC(=O)[C@@H](CC(=O)O)NC(=O)[C@@H](Cc2ccccc2)NC(=O)[C@@H](C)NC(=O)[C@H]([C@@H](C)O)NC(=O)[C@@H](CC(=O)O)NC1=O | 86 |  |
| CC(C)C[C@@H]1NC(=O)[C@@H](CC(=O)O)NC(=O)[C@H]2CCCN2C(=O)[C@@H](CCCCN)NC(=O)[C@H]([C@@H](C)O)NC(=O)[C@@H](CC(=O)O)NC1=O | 102 |  |
| CC(C)C[C@@H]1NC(=O)[C@@H](CC(=O)O)NC(=O)[C@H]2CCCN2C(=O)[C@@H](Cc2ccc(O)cc2)NC(=O)[C@H]([C@@H](C)O)NC(=O)[C@@H](CC(=O)O)NC1=O | 76 |  |
| CC(C)C[C@@H]1NC(=O)[C@@H](CC(=O)O)NC(=O)[C@H]2CCCN2C(=O)[C@@H](Cc2c[nH]c3ccccc23)NC(=O)[C@H]([C@@H](C)O)NC(=O)[C@@H](CC(=O)O)NC1=O | 87 |  |
| C[C@H]1NC(=O)[C@H]2CCCN2C(=O)[C@@H](CC(=O)O)NC(=O)[C@H]([C@@H](C)O)NC(=O)[C@@H](CC(=O)O)NC(=O)[C@@H](c2ccccc2)NC1=O | 114 |  |
| C[C@H]1NC(=O)[C@H]2CCCN2C(=O)[C@@H](CC(=O)O)NC(=O)[C@H]([C@@H](C)O)NC(=O)[C@@H](CC(=O)O)NC(=O)[C@H](c2ccccc2)NC1=O | 98 |  |
| CC[C@H](C)[C@H]1NC(=O)[C@H](C)NC(=O)[C@@H](C)NC(=O)[C@H]([C@@H](C)O)NC(=O)[C@@H](CC(=O)O)NC1=O (stereo in doubt; P1) | 100 |  |
| CC(C)C[C@@H]1NC(=O)[C@@H]2Cc3ccccc3CN2C(=O)[C@H]2CCCN2C(=O)[C@@H](CC(=O)O)NC(=O)[C@H]([C@@H](C)O)NC(=O)[C@@H](CC(=O)O)NC1=O | 9 |  |
| CC(C)C[C@@H]1NC(=O)[C@@H](C)NC(=O)[C@H]2CCCN2C(=O)[C@@H](C)NC(=O)[C@H](C(C)C)NC(=O)[C@@H](CC(=O)O)NC1=O | 50 |  |
| CC(C)C[C@@H]1NC(=O)C(C2CCCCC2)NC(=O)[C@H]2CCCN2C(=O)[C@@H](CC(=O)O)NC(=O)[C@H]([C@@H](C)O)NC(=O)[C@@H](CC(=O)O)NC1=O (stereo partly specified) | 58 |  |
| CC(C)C[C@@H]1NC(=O)[C@@H](CCCN=C(N)N)NC(=O)[C@H]2CCCN2C(=O)[C@@H](C)NC(=O)[C@H]([C@@H](C)O)NC(=O)[C@@H](CC(=O)O)NC1=O | 26 |  |
| CC(C)C[C@@H]1NC(=O)[C@H]2CCCN2C(=O)[C@@H](C)NC(=O)[C@H]([C@@H](C)O)NC(=O)[C@@H](CC(=O)O)NC1=O | 74 |  |
| CC(C)C[C@@H]1NC(=O)[C@@H](CC(=O)O)NC(=O)[C@H]2CCCN2C(=O)[C@@H](C)NC(=O)[C@H]([C@@H](C)O)NC(=O)[C@@H](CC(=O)O)NC1=O | 115 |  |
| CC(C)C[C@@H]1NC(=O)[C@H]2CCCN2C(=O)[C@H](C)NC(=O)[C@@H](C)NC(=O)[C@H]([C@@H](C)O)NC(=O)[C@@H](CC(=O)O)NC1=O | 30 |  |
| CC(C)C[C@@H]1NC(=O)[C@@H](CC(=O)O)NC(=O)[C@@H](CC(=O)O)NC(=O)[C@@H](C)NC(=O)[C@H]([C@@H](C)O)NC(=O)[C@@H](CC(=O)O)NC1=O | 99 |  |
| CC[C@H](C)[C@@H]1NC(=O)[C@@H](C)NC(=O)[C@H]2CCCN2C(=O)[C@@H](C)NC(=O)[C@H]([C@@H](C)O)NC(=O)[C@@H](CC(=O)O)NC1=O | 64 |  |
| CC(C)C[C@@H]1NC(=O)[C@H](C)NC(=O)[C@H]2CCCN2C(=O)[C@H]([C@@H](C)O)NC(=O)[C@@H](CC(=O)O)NC1=O | 89 |  |
